Reference: ChEMBL document CHEMBL3421551, “Puupehenol, a potent antioxidant antimicrobial meroterpenoid from a Hawaiian deep-water Dactylospongia sp. sponge” (J Nat Prod, 2015)
Active and inactive are the calls of the source. The calls are words filed in the database; no cut-off is given here.

Columns and labels:
[1] = Antioxidant activity assessed as ferric reducing antioxidant power at 1 mg/ml by FRAP assay; type: physicochemical
In short: (§1)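 Working reagent was 300 mM acetate buffer (pH 3.6), 10 mM TPTZ in 40 mM HCl and 20 mM FeCl3·6H2O mixed 10:1:1 and warmed to 37 °C. A blank read at 595 nm was taken, then sample was added. After 8 min at room temperature, absorbance was read at 595 nm, in triplicate. FRAP values (μM) came from an FeSO4 standard curve (50–1000 μM) run on each plate.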

[2] = system: Bacillus cereus; experiment: Antimicrobial activity against Bacillus cereus at 10 ug/disc by disc diffusion assay; type: functional; conditions: read-out: IZ
[3] = system: Staphylococcus aureus; experiment: Antimicrobial activity against Staphylococcus aureus at 10 ug/disc by disc diffusion assay; type: functional; conditions: read-out: IZ
[4] = system: Pseudomonas aeruginosa; experiment: Antimicrobial activity against Pseudomonas aeruginosa at 10 ug/disc by disc diffusion assay; type: functional, organism-based
[5] = system: Escherichia coli; experiment: Antimicrobial activity against Escherichia coli at 10 ug/disc by disc diffusion assay; type: functional; conditions: for zone of inhibition at 10 µg/disc: read-out: IZ
In short: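 Disc diffusion assay, tested alongside S. aureus, B. cereus and P. aeruginosa. Discs loaded at 10 μg each, with a methanol disc as the negative control.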

[6] = Antioxidant activity assessed as ferric reducing antioxidant power at 0.1 mg/ml by FRAP assay; type: physicochemical; in short: as §1

| Activity [6] | Structure (SMILES) | Activity [1] | zone of inhibition at 10 µg/disc [2] | zone of inhibition at 10 µg/disc [3] | inhibition zone (IZ) [4] | inhibition zone (IZ) [5] | zone of inhibition at 10 µg/disc [5] |
| --- | --- | --- | --- | --- | --- | --- | --- |
| – | CC1(C)CCC[C@]2(C)[C@H]3[C@H](O)c4cc(O)c(O)cc4O[C@@]3(C)CC[C@@H]12 (relative stereo) | 2500 µM | 3 mm | 4 mm | inactive | inactive | – |
| – | CC1(C)S[C@@H]2[C@H](NC(=O)[C@H](N)c3ccccc3)C(=O)N2[C@H]1C(=O)O [AMPICILLIN] | – | 9 mm | 31 mm | inactive | – | 20 mm |
| 870 µM | O=C1O[C@H]([C@@H](O)CO)C(O)=C1O [ASCORBIC ACID] | – | – | – | – | – | – |
| – | CO [METHYL ALCOHOL] | 4.7 µM | 0 mm | 0 mm | inactive | – | 0 mm |
| – | CC1(C)CCC[C@]2(C)[C@H]3C=C4C=C(O)C(=O)C=C4O[C@@]3(C)CC[C@@H]12 [PUUPEHENONE] | 2600 µM | 3 mm | 4 mm | inactive | inactive | – |
